# Reference: ChEMBL document CHEMBL1128281 (J Med Chem, 1995)
# How the values were obtained:
# Rattus norvegicus [1] = species on record: Rattus norvegicus; test: Ability to block apomorphine-induced stereotypy in rats.; assay type: functional
# Outline: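 Male Wistar rats (150–250 g), 6–10 per dose group, given distilled water or test drug ip; apomorphine 1.5 mg/kg sc 50 min later. Rats were placed singly in cages and scored 10 min afterwards for continuous stereotyped licking or sniffing. Inhibition was the number of animals protected versus controls. ED50 was obtained by probit analysis.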
# Rattus norvegicus [2] = test: Pole climb avoiding activity in rats was determined after 1 hr of intraperitoneal administration of the compound; assay type: functional; details: ip
# Outline: (§1)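 Male Long Evans rats trained to 80% avoidance in a discrete-trial signaled pole-climb paradigm: 25 trials per 50 min session, maximum 26 s of shock per trial. Distilled water or drug was given ip, 6 per dose group, at a 60 min pretreatment. Avoidance responses and escape failures were compared with water controls. ED50 by linear regression.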
# Rattus norvegicus [3] = test: Side effect liability of compound at intraperitoneal dose of 20 mg/kg on 13.7 (A9 units)dopamine neurons in the nigrostriatal in rat; assay type: functional
# Outline: (§2)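 Male Wistar rats (280–360 g) were dosed ip once daily for 21 days with compound suspended in distilled water plus 1 drop Tween 80; vehicle rats served as controls. Sampling began 2 h after the last dose under chloral hydrate anesthesia (400 mg/kg ip). Spontaneously active A9 and A10 dopamine units were counted per 12 tracks. Groups were compared by one-way ANOVA with Newman–Keuls post hoc.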
# Rattus norvegicus [4] = test: Induction of catalepsy in rats was determined after 1 hr of intraperitoneal administration at 80 mg/kg; assay type: functional
# Outline: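 Male Wistar rats (150–250 g, 6–10/dose group) were dosed ip with compound or distilled water. Every hour for 6 h after dosing, the forepaws were placed on an elevated wooden bar, and a rat was scored cataleptic if the paws stayed on the bar for 60 s.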
# Rattus norvegicus [5] = test: Pole climb escape failures of rats was determined after 1 hr of intraperitoneal administration of the compound; assay type: functional; details: ip; outline: as §1
# Rattus norvegicus [6] = test: Social interaction of rats was determined after 1 hr of intraperitoneal administration at 10 mg/kg; assay type: functional
# Outline: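 Pairs of male Wistar rats (200–275 g) were acclimated to the arena for 8 min on two consecutive days. On day 3, unfamiliar rats (six pairs/group) got drug or vehicle, and 30 or 60 min later they were paired and observed for 5 min. Social interaction time and total activity were compared with controls by one-way ANOVA and Duncan's test.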
# Rattus norvegicus [7] = test: Antagonistic activity administered intraperitoneally on head twitches induced by 5- HTP; assay type: functional; details: ip
# Outline: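 Male Wistar rats (180–280 g), groups of eight. L-5-HTP given ip (240 mg/10 mL distilled water with Tween 80); compounds given ip 30 min after 5-HTP. At 60 min post-5-HTP, head twitches were counted for 10 min per rat under white noise, then expressed as percent change from vehicle. Dose–response used 3–4 dose groups; ED50 by linear regression.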
# Rattus norvegicus [8] = test: Intracranial self stimulation in rat was determined after 1 hr of intraperitoneal administration of the compound; assay type: functional; details: ip
# Outline: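 Male Wistar rats (300–400 g) with chronic electrodes in the medial forebrain bundle at the preoptic level, trained after 2 weeks of recovery to lever-press for biphasic square-wave pulse trains. Once baseline responding was stable, drug was given (3–6 per dose group) and compared with nondrug controls. ED50 was calculated by linear regression on percent change from control.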
# Rattus norvegicus [9] = test: Antipsychotic efficacy of compound at intraperitoneal dose of 20 mg/kg on 1.8 (A10 units) dopamine neurons in the mesolimbic region of rat; assay type: functional; outline: as §2
# Rattus norvegicus [10] = test: Induction of catalepsy in rats was determined after 2 hr of intraperitoneal administration of the compound; assay type: functional; details: ip
# Outline: (§3)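 Male Wistar rats (150–250 g), 6–10 per dose group, dosed ip with distilled water or drug. Each hour for 6 h, forepaws were placed on an elevated wooden bar; remaining there 60 s counted as cataleptic.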
# Mus musculus = species on record: Mus musculus; test: Ability to inhibit apomorphine-induced climbing behavior in mice.; assay type: functional
# Outline: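 Male CD-1 mice (18–30 g) were adapted for 1 h in wire-mesh cages, 8 per dose group. Distilled water or drug was given ip 30 or 60 min before apomorphine 1.5 mg/kg sc.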
# Rattus norvegicus [11] = test: Social interaction of rats was determined after 1 hr of intraperitoneal administration at […]; assay type: functional
# Rattus norvegicus [12] = test: Side effect liability of compound at intraperitoneal dose of 0.5 mg/kg on 6.2 (A9 units)dopamine neurons in the nigrostriatal in rat; assay type: functional
# Rattus norvegicus [13] = test: Antipsychotic efficacy of compound at intraperitoneal dose of 0.5 mg/kg on 6.8 (A10 units) dopamine neurons in the mesolimbic region of rat; assay type: functional
# Rattus norvegicus [14] = test: Induction of catalepsy in rats was determined after 1 hr of intraperitoneal administration of the compound; assay type: functional; details: ip; outline: as §3
# [15] = target: Muscarinic acetylcholine receptor M3 (Rattus norvegicus, UniProt P08483); test: Binding affinity against Muscarinic acetylcholine receptor using [3H]quinuclidinyl benzilate
# Muscarinic acetylcholine receptor M3, sequence (P08483 whole entry): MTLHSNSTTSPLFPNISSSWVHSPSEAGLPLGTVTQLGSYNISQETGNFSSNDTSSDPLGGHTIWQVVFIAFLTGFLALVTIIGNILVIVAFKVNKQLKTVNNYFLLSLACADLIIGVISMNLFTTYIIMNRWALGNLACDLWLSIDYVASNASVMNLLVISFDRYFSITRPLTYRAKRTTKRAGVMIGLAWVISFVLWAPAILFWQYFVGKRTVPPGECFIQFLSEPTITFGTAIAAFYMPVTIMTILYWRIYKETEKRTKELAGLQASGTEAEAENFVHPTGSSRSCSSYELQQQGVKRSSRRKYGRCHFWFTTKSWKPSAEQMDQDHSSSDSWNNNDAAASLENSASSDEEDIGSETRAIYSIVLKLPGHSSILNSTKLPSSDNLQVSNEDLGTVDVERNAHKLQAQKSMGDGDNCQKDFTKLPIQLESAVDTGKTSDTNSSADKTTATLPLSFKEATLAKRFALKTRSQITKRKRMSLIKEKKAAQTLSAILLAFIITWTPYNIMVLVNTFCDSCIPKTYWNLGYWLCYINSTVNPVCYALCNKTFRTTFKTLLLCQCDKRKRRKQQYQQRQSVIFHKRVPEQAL
# Rattus norvegicus [16] = test: Social interaction of rats was determined after 1 hr of intraperitoneal administration at 1 mg/kg; assay type: functional
# Outline: (§4)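 Pairs of male Wistar rats (200–275 g) were acclimated to the arena for 8 min on two days. On day 3, unfamiliar pairs were formed, six pairs per group, and dosed with drug or vehicle. Interaction time and total activity were compared by one-way ANOVA with Duncan's test.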
# [17] = target: 5-hydroxytryptamine receptor 2A (Bos taurus, UniProt Q75Z89); test: Binding affinity against 5-hydroxytryptamine 2 receptor was determined using [ [3H]spiperone radioligand
# 5-hydroxytryptamine receptor 2A, sequence (Q75Z89 whole entry): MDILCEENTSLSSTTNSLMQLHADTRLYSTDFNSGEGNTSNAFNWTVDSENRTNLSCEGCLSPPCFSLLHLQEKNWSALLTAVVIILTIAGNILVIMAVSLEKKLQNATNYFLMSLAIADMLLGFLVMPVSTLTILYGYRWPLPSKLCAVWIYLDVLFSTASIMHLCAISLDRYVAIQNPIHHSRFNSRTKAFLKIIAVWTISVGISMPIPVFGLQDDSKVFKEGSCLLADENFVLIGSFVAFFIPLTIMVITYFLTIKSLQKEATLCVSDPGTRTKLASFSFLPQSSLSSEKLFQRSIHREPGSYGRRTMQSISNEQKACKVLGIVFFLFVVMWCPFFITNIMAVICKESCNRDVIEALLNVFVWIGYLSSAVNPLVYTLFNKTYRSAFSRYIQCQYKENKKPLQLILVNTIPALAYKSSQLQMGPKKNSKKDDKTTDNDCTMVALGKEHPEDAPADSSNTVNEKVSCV
# Rattus norvegicus [18] = test: Side effect liability of compound at intraperitoneal dose of 5 mg/kg on 16.1 (A9 units)dopamine neurons in the nigrostriatal in rat; assay type: functional
# [19] = target: T1, 5-hydroxytryptamine receptor 1A (Mus musculus, UniProt Q64264); test: Binding affinity against 5-hydroxytryptamine 1A receptor was determined using [3H]-8-OH-DPAT radioligand
# T1 sequence (Q64264 whole entry): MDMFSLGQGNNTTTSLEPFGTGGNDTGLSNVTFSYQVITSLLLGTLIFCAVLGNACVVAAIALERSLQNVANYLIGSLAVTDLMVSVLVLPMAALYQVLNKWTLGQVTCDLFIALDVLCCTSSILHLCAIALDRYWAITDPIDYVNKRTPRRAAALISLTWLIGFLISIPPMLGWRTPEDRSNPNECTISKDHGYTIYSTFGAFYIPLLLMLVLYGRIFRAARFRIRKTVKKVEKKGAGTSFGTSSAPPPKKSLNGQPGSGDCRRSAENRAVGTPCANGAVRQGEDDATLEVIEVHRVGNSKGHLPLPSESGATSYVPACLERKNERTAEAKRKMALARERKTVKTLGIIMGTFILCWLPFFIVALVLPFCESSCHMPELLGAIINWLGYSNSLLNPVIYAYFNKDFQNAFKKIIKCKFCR
# Rattus norvegicus [20] = test: Side effect liability of compound at intraperitoneal dose of 10 mg/kg on 16.1 (A9 units) dopamine neurons in the nigrostriatal in rat; assay type: functional
# [21] = target: Serotonin 2 (5-HT2) receptor (Rattus norvegicus, UniProt P30994+P08909+P14842); test: Affinity for 5-hydroxytryptamine 2 receptor binding sites by its ability to displace [3H]spiperone from rat frontal cortex.
# Rattus norvegicus [22] = test: Antipsychotic efficacy of compound at intraperitoneal dose of 5 mg/kg on 6.1 dopamine neurons in the mesolimbic (A10) units in rat; assay type: functional
# D(1A) dopamine receptor = D(1A) dopamine receptor (Mus musculus, UniProt Q61616); test: Binding affinity against Dopamine receptor D1 was determined using [3H]SCH-23390 radioligand
# D(1A) dopamine receptor, sequence (Q61616 whole entry): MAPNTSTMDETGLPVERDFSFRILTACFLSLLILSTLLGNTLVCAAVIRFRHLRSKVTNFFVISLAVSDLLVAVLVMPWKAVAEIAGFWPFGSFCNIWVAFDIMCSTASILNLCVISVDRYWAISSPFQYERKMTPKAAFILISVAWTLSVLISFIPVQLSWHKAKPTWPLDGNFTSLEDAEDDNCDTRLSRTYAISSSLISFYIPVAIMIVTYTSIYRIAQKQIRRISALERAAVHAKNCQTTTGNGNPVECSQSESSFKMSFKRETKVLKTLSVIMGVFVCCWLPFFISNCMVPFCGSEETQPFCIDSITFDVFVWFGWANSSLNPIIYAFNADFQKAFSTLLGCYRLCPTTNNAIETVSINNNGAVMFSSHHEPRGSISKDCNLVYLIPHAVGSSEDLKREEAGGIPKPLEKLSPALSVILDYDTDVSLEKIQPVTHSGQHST
# Rattus norvegicus [23] = test: Antipsychotic efficacy of compound at intraperitoneal dose of 10 mg/kg on 6.1 (A10 units)dopamine neurons in the mesolimbic in rat; assay type: functional
# [24] = target: Sigma non-opioid intracellular receptor 1 (Homo sapiens, UniProt Q99720); test: Binding affinity against sigma receptor using [3H]-( +)-SKF10,047 radioligand
# Sigma non-opioid intracellular receptor 1, sequence (Q99720 whole entry): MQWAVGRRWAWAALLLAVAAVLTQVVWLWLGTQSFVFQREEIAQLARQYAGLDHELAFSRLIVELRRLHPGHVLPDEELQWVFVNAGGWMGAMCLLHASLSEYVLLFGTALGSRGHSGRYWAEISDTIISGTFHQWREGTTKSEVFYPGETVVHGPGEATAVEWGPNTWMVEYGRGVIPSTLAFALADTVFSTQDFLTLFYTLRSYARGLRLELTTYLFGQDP
# Rattus norvegicus [25] = test: Intracranial self stimulation in rat was determined after 1 hr of oral administration of the compound; assay type: functional
# Rattus norvegicus [26] = test: Social interaction of rats was determined after 1 hr of intraperitoneal administration at 0.5 mg/kg; assay type: functional; outline: as §4
compound,measurement,setting,value
CN1CCN(C2=Nc3cc(Cl)ccc3Nc3ccccc32)CC1 [CLOZAPINE],ED50,Rattus norvegicus [1],> 40 mg/kg
same,ED50,Rattus norvegicus [2],11.3 mg/kg
same,Change,Rattus norvegicus [3],37%
same,Activity,Rattus norvegicus [4],0%
same,ED50,Rattus norvegicus [5],29.3 mg/kg
same,Activity,Rattus norvegicus [6],39%
same,ED50,Rattus norvegicus [7],0.43 mg/kg
same,ED50,Rattus norvegicus [8],7.4 mg/kg
same,Change,Rattus norvegicus [9],-79%
O=C(CCCN1CCC(O)(c2ccc(Cl)cc2)CC1)c1ccc(F)cc1 [HALOPERIDOL],ED50,Rattus norvegicus [1],0.6 mg/kg
same,ED50,Rattus norvegicus [2],0.043 mg/kg
same,ED50,Rattus norvegicus [10],0.65 mg/kg
same,ED50,Mus musculus,0.11 mg/kg
same,Activity,Rattus norvegicus [11],-26%
same,ED50,Rattus norvegicus [5],0.22 mg/kg
same,ED50,Rattus norvegicus [7],0.29 mg/kg
same,ED50,Rattus norvegicus [8],0.077 mg/kg
same,Change,Rattus norvegicus [12],-30%
same,Change,Rattus norvegicus [13],-35%
COc1cc(C(C)=O)ccc1OCCCN1CCC(c2noc3cc(F)ccc23)CC1 [ILOPERIDONE],ED50,Rattus norvegicus [14],30.7 mg/kg
same,ED50,Rattus norvegicus [1],34.8 mg/kg
same,IC50,[15],> 1000 nM
same,ED50,Rattus norvegicus [2],0.7 mg/kg
same,Activity,Rattus norvegicus [16],31%
same,IC50,[17],9 nM
same,Change,Rattus norvegicus [18],81%
same,IC50,[19],210 nM
same,ED50,Mus musculus,0.095 mg/kg
same,Change,Rattus norvegicus [20],45%
same,IC50,[21],9 nM
same,Change,Rattus norvegicus [22],-41%
same,ED50,Rattus norvegicus [5],5.2 mg/kg
same,IC50,D(1A) dopamine receptor,750 nM
same,ED50,Rattus norvegicus [7],0.07 mg/kg
same,Change,Rattus norvegicus [23],-40%
same,ED50,Rattus norvegicus [8],0.15 mg/kg
same,IC50,[24],64 nM
same,ED50,Rattus norvegicus [25],1.03 mg/kg
Cc1nc2n(c(=O)c1CCN1CCC(c3noc4cc(F)ccc34)CC1)CCCC2 [RISPERIDONE],ED50,Rattus norvegicus [14],5.7 mg/kg
same,ED50,Rattus norvegicus [1],3.2 mg/kg
same,ED50,Rattus norvegicus [2],0.48 mg/kg
same,ED50,Mus musculus,0.062 mg/kg
same,Activity,Rattus norvegicus [26],27%
same,ED50,Rattus norvegicus [5],1.3 mg/kg
same,ED50,Rattus norvegicus [8],0.13 mg/kg
